Test results: ChEMBL document CHEMBL1157620, “1-(Aryl)-6-[alkoxyalkyl]-3-azabicyclo[3.1.0]hexanes and 6-(aryl)-6-[alkoxyalkyl]-3-azabicyclo[3.1.0]hexanes: a new series of potent and selective triple reuptake inhibitors” (J Med Chem, 2010)

Each compound was assayed against Sodium-dependent noradrenaline transporter (Homo sapiens, UniProt P23975) (assay: Displacement of [3H]nisoxetine from human recombinant NET expressed in BacMam virus-transduced cells by scintillation proximity assay).
Type: cell-based
Method in brief: (§1)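 BacMam-transduced membranes in SPA format. SERT: 1 mg/mL beads, 6 μg/mL membranes, 3 nM [3H]citalopram. NET: 2 mg/mL beads, 40 μg/mL membranes, 10 nM [3H]nisoxetine. Incubated overnight at room temperature; pKi from pIC50 by Cheng-Prusoff.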

Sequence of Sodium-dependent noradrenaline transporter (P23975 whole entry): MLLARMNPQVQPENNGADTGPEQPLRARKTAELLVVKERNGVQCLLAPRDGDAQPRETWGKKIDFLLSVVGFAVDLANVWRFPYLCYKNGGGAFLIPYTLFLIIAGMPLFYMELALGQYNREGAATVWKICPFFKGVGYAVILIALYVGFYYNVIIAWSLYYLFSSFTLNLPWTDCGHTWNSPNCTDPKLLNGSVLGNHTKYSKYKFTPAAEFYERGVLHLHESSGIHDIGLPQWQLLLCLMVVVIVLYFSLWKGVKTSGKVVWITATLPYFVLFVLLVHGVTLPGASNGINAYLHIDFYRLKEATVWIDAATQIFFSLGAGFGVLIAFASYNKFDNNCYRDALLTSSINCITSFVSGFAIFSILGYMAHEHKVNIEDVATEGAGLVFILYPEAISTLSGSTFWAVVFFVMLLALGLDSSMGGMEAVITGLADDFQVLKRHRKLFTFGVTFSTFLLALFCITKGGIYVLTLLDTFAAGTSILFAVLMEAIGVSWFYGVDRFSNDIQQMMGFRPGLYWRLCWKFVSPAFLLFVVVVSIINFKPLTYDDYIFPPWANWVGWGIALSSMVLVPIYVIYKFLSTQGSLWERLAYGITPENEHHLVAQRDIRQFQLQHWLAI

Structure (SMILES)	Ki [nM]
CC(C)OCC[C@]1(c2ccc(Cl)c(Cl)c2)[C@@H]2CNC[C@@H]21	1.58
COCC[C@]1(c2ccc(Cl)c(Cl)c2)[C@@H]2CNC[C@@H]21	7.94
CCOCC[C@]1(c2ccc(Cl)c(Cl)c2)[C@@H]2CNC[C@@H]21	7.94
FC(F)(F)COC[C@]1(c2ccc(Cl)c(Cl)c2)[C@@H]2CNC[C@@H]21	25.1
Clc1ccc([C@@]2(CCOC3CCC3)[C@@H]3CNC[C@@H]32)cc1Cl	3.98
COCC[C@H]1[C@]2(C)CNC[C@]12c1ccc(Cl)c(Cl)c1 (racemic)	3.16
OC[C@@H]1[C@@H]2CNC[C@]12c1ccc(Cl)c(Cl)c1 (racemic)	182
Cc1cnc([C@H]2[C@@H]3CNC[C@@]32c2ccc(Cl)c(Cl)c2)o1 (racemic)	20
CCC(C)OCC[C@]1(c2ccc(Cl)c(Cl)c2)[C@@H]2CNC[C@@H]21 (mixture of isomers)	3.98
CCOCC[C@H]1[C@@H]2CNC[C@]12c1ccc(Cl)c(Cl)c1 (racemic)	3.98
OCC[C@H]1[C@@H]2CNC[C@]12c1ccc(Cl)c(Cl)c1 (racemic)	7.94
CCC(C)OC[C@]1(c2ccc(Cl)c(Cl)c2)[C@@H]2CNC[C@@H]21 (mixture of isomers)	2
Fc1ccc(OC[C@H]2[C@@H]3CNC[C@@]32c2ccc(Cl)c(Cl)c2)cc1 (racemic)	39.8
CCC[C@H]1[C@@H]2CNC[C@]12c1ccc(Cl)c(Cl)c1 (racemic)	2
COC[C@@H]1[C@@H]2CNC[C@]12c1ccc(Cl)c(Cl)c1 (racemic)	1290
Clc1ccc([C@]23CNC[C@H]2[C@@H]3COC2CCCCC2)cc1Cl (racemic)	2
OC[C@H]1[C@@H]2CNC[C@]12c1ccc(Cl)c(Cl)c1 (racemic)	28.8
Clc1ccc([C@]23CNC[C@H]2[C@H]3COCC2CC2)cc1Cl (racemic)	126
CN(C)C[C@H]1[C@@H]2CNC[C@@]21c1ccc(Cl)c(Cl)c1 (racemic)	31.6
COCC[C@H]1[C@@]2(c3ccc(Cl)c(Cl)c3)CNC[C@]12C (relative stereo)	1000
Clc1ccc([C@]23CNC[C@H]2[C@@H]3COC2CCCC2)cc1Cl (relative stereo)	0.158

These compounds were tested against Cytochrome P450 2D6 (Homo sapiens, UniProt P10635) (assay: Inhibition of human […] by fluorescence assay).
Type: ADME
Method in brief: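 Recombinant human P450 bactosomes (0.1 mg/mL) in 50 mM phosphate, pH 7.4. Test compound at 0.1-10 μM, preincubated 10 min at 37 °C with fluorogenic substrate: ethoxyresorufin 0.5 μM (1A2), FCA 50 μM (2C9), BMC 10 μM (2C19), MMC 10 μM (2D6).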

Sequence of Cytochrome P450 2D6 (P10635 whole entry): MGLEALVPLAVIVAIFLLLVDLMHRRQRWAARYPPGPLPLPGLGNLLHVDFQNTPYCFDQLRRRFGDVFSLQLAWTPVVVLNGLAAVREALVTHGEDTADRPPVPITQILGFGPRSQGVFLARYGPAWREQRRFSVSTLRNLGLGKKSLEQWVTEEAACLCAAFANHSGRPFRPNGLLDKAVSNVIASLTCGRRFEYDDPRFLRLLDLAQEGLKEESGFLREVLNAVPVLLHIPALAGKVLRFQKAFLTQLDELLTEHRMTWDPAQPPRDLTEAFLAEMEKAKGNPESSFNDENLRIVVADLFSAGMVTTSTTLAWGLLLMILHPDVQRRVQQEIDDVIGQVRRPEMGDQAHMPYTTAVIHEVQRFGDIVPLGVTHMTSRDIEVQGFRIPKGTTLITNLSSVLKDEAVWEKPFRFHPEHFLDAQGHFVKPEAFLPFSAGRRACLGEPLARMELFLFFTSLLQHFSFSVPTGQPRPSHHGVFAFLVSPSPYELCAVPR

Structure (SMILES)	IC50 [nM]
CCOCC[C@]1(c2ccc(Cl)c(Cl)c2)[C@@H]2CNC[C@@H]21	< 100
FC(F)(F)COC[C@]1(c2ccc(Cl)c(Cl)c2)[C@@H]2CNC[C@@H]21	300

These compounds were tested against Sodium-dependent serotonin transporter (Homo sapiens, UniProt P31645) (assay: Displacement of [3H]citalopram from human recombinant SERT expressed in BacMam virus-transduced cells by scintillation proximity assay).
Type: cell-based
Method in brief: as §1

Sequence of Sodium-dependent serotonin transporter (P31645 whole entry): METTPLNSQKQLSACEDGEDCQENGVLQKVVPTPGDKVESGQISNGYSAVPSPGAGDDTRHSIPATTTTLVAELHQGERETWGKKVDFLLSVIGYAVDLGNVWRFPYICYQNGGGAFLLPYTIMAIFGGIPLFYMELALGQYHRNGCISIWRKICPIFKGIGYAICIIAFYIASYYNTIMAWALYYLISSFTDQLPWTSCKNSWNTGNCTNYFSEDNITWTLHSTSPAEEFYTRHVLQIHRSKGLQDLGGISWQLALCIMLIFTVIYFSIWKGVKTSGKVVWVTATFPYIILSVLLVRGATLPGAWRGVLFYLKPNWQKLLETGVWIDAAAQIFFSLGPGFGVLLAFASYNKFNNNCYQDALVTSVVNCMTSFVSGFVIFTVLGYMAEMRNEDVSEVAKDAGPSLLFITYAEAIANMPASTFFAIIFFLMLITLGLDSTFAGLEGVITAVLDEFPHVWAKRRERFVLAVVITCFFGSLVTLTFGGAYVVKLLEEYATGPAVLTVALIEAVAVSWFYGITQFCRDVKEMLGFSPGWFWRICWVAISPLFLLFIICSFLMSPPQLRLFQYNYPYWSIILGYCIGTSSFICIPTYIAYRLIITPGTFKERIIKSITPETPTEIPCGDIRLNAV

Structure (SMILES)	Ki [nM]
CC(C)OCC[C@]1(c2ccc(Cl)c(Cl)c2)[C@@H]2CNC[C@@H]21	0.316
COCC[C@]1(c2ccc(Cl)c(Cl)c2)[C@@H]2CNC[C@@H]21	0.316
CCOCC[C@]1(c2ccc(Cl)c(Cl)c2)[C@@H]2CNC[C@@H]21	0.501
FC(F)(F)COC[C@]1(c2ccc(Cl)c(Cl)c2)[C@@H]2CNC[C@@H]21	1
Clc1ccc([C@@]2(CCOC3CCC3)[C@@H]3CNC[C@@H]32)cc1Cl	0.2
COCC[C@H]1[C@]2(C)CNC[C@]12c1ccc(Cl)c(Cl)c1 (racemic)	0.794
OC[C@@H]1[C@@H]2CNC[C@]12c1ccc(Cl)c(Cl)c1 (racemic)	51.3
Cc1cnc([C@H]2[C@@H]3CNC[C@@]32c2ccc(Cl)c(Cl)c2)o1 (racemic)	15.8
CCC(C)OCC[C@]1(c2ccc(Cl)c(Cl)c2)[C@@H]2CNC[C@@H]21 (mixture of isomers)	0.316
CCOCC[C@H]1[C@@H]2CNC[C@]12c1ccc(Cl)c(Cl)c1 (racemic)	0.794
OCC[C@H]1[C@@H]2CNC[C@]12c1ccc(Cl)c(Cl)c1 (racemic)	2.51
CCC(C)OC[C@]1(c2ccc(Cl)c(Cl)c2)[C@@H]2CNC[C@@H]21 (mixture of isomers)	0.251
Fc1ccc(OC[C@H]2[C@@H]3CNC[C@@]32c2ccc(Cl)c(Cl)c2)cc1 (racemic)	1.26
CCC[C@H]1[C@@H]2CNC[C@]12c1ccc(Cl)c(Cl)c1 (racemic)	1
COC[C@@H]1[C@@H]2CNC[C@]12c1ccc(Cl)c(Cl)c1 (racemic)	72.4
Clc1ccc([C@]23CNC[C@H]2[C@@H]3COC2CCCCC2)cc1Cl (racemic)	1
OC[C@H]1[C@@H]2CNC[C@]12c1ccc(Cl)c(Cl)c1 (racemic)	15.5
Clc1ccc([C@]23CNC[C@H]2[C@H]3COCC2CC2)cc1Cl (racemic)	31.6
CN(C)C[C@H]1[C@@H]2CNC[C@@]21c1ccc(Cl)c(Cl)c1 (racemic)	3.98
COCC[C@H]1[C@@]2(c3ccc(Cl)c(Cl)c3)CNC[C@]12C (relative stereo)	31.6
Clc1ccc([C@]23CNC[C@H]2[C@@H]3COC2CCCC2)cc1Cl (relative stereo)	0.251

These compounds were tested against Sodium-dependent dopamine transporter (Homo sapiens, UniProt Q01959) (assay: Displacement of [3H]WIN-35428 from human recombinant DAT expressed in BacMam virus-transduced cells by scintillation proximity assay).
Type: cell-based

Sequence of Sodium-dependent dopamine transporter (Q01959 whole entry): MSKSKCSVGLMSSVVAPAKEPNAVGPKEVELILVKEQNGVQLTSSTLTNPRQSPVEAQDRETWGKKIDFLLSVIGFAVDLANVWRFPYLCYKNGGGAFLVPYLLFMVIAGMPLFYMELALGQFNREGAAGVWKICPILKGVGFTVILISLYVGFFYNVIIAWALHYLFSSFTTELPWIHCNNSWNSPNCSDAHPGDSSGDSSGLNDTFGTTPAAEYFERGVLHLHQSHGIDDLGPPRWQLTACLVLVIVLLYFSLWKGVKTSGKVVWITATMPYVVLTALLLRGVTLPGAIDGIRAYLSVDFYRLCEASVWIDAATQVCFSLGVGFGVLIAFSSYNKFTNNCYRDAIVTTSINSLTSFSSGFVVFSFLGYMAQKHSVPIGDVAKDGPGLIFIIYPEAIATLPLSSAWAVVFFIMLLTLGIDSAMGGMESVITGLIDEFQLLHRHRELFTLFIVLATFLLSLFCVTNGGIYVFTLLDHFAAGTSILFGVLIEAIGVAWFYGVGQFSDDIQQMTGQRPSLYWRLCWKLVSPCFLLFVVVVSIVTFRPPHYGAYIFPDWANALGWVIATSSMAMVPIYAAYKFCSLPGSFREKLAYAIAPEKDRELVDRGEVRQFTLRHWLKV

Structure (SMILES)	Ki [nM]
CC(C)OCC[C@]1(c2ccc(Cl)c(Cl)c2)[C@@H]2CNC[C@@H]21	6.31
COCC[C@]1(c2ccc(Cl)c(Cl)c2)[C@@H]2CNC[C@@H]21	10
CCOCC[C@]1(c2ccc(Cl)c(Cl)c2)[C@@H]2CNC[C@@H]21	15.8
FC(F)(F)COC[C@]1(c2ccc(Cl)c(Cl)c2)[C@@H]2CNC[C@@H]21	25.1
Clc1ccc([C@@]2(CCOC3CCC3)[C@@H]3CNC[C@@H]32)cc1Cl	6.31
COCC[C@H]1[C@]2(C)CNC[C@]12c1ccc(Cl)c(Cl)c1 (racemic)	63.1
OC[C@@H]1[C@@H]2CNC[C@]12c1ccc(Cl)c(Cl)c1 (racemic)	479
Cc1cnc([C@H]2[C@@H]3CNC[C@@]32c2ccc(Cl)c(Cl)c2)o1 (racemic)	126
CCC(C)OCC[C@]1(c2ccc(Cl)c(Cl)c2)[C@@H]2CNC[C@@H]21 (mixture of isomers)	5.01
CCOCC[C@H]1[C@@H]2CNC[C@]12c1ccc(Cl)c(Cl)c1 (racemic)	79.4
OCC[C@H]1[C@@H]2CNC[C@]12c1ccc(Cl)c(Cl)c1 (racemic)	79.4
CCC(C)OC[C@]1(c2ccc(Cl)c(Cl)c2)[C@@H]2CNC[C@@H]21 (mixture of isomers)	7.94
Fc1ccc(OC[C@H]2[C@@H]3CNC[C@@]32c2ccc(Cl)c(Cl)c2)cc1 (racemic)	79.4
CCC[C@H]1[C@@H]2CNC[C@]12c1ccc(Cl)c(Cl)c1 (racemic)	25.1
COC[C@@H]1[C@@H]2CNC[C@]12c1ccc(Cl)c(Cl)c1 (racemic)	661
Clc1ccc([C@]23CNC[C@H]2[C@@H]3COC2CCCCC2)cc1Cl (racemic)	20
OC[C@H]1[C@@H]2CNC[C@]12c1ccc(Cl)c(Cl)c1 (racemic)	457
Clc1ccc([C@]23CNC[C@H]2[C@H]3COCC2CC2)cc1Cl (racemic)	501
CN(C)C[C@H]1[C@@H]2CNC[C@@]21c1ccc(Cl)c(Cl)c1 (racemic)	631
COCC[C@H]1[C@@]2(c3ccc(Cl)c(Cl)c3)CNC[C@]12C (relative stereo)	126
Clc1ccc([C@]23CNC[C@H]2[C@@H]3COC2CCCC2)cc1Cl (relative stereo)	2.51
